Measured values reported in ChEMBL document CHEMBL1129481, “Interactions of flavonoids and other phytochemicals with adenosine receptors” (J Med Chem, 1996).

How the values were obtained:
[1] = molecular target: T1, Adenosine receptor A3 (Homo sapiens) (UniProt P0DMS8); assay: Displacement of specific [125I]AB-MECA binding from human Adenosine A3 receptor expressed in HEK293 cells; type: cell-based; parameters: concentration or dose not given beside the values
T1 sequence (whole entry): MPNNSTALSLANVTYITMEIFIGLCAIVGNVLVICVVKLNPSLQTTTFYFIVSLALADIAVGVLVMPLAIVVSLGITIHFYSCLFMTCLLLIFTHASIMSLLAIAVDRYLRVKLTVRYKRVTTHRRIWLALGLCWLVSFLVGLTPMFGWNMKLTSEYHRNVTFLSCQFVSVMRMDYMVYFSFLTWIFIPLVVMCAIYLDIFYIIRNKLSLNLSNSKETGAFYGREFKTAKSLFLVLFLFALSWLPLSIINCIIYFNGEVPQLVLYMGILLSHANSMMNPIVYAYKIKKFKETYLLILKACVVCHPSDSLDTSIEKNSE
How it was run: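 Membranes came from HEK-293 cells stably expressing human A3. Binding used Mg2+-free 50 mM Tris with 1 mM EDTA, pH 8.0, and 0.3 nM final [125I]AB-MECA. Compounds came from DMSO stock, ≤1% final. Duplicates ran 1 h at 37 or 25 °C, then filtration and γ-counting. Nonspecific binding was set with 100 μM (R)-PIA.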

Adenosine receptor A1 = molecular target: T2, Adenosine receptor A1 (Rattus norvegicus, UniProt P25099); assay: Displacement of specific [3H]PIA binding from adenosine A1 receptor in rat brain membranes.; type: cell membranes
T2 sequence (P25099 whole entry): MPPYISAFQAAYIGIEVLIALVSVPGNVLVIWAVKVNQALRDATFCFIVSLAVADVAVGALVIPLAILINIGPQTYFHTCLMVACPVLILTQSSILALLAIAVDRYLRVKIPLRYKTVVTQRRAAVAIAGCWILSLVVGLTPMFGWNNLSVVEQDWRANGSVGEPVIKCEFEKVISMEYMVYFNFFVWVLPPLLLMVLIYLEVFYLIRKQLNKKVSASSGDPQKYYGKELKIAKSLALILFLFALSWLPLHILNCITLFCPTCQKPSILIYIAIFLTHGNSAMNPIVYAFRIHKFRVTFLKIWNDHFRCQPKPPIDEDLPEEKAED
How it was run: (§1)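 Rat cortical membranes were pretreated with adenosine deaminase (3 units/mL) for 30 min at 30 °C during preparation. The enzyme was also present during incubation with [3H]-(R)-PIA. Ki values were derived from displacement of specific binding.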

Adenosine receptor A3 = molecular target: T3, Adenosine receptor A3 (Homo sapiens, UniProt P0DMS8); assay: Displacement of [125I]AB-MECA binding to human Adenosine A3 receptor expressed in HEK293 cells; type: cell-based
T3 sequence (P0DMS8 whole entry): T1 sequence (whole entry)
How it was run: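 Membranes came from HEK-293 cells stably expressing human A3. Compounds came from DMSO stock, ≤1% final. Duplicates ran 1 h at 37 or 25 °C, then filtration and γ-counting. Nonspecific binding was set with 100 μM (R)-PIA.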

[2] = molecular target: T4, Adenosine receptor A1 (Rattus norvegicus) (UniProt P25099); assay: Displacement of [3H]PIA from Adenosine A1 receptor in rat brain membranes; type: cell membranes; how it was run: as §1
T4 sequence (whole entry): T2 sequence (P25099 whole entry)

[3] = molecular target: Adenosine receptor A2a (Rattus norvegicus) (UniProt P30543); assay: Displacement of [3H]-CGS- 21680 from Adenosine A2A receptor in rat striatal membranes at 10e-4 M; type: cell membranes; details: Membrane
How it was run: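 Rat striatal membranes were prepared with adenosine deaminase (3 units/mL), including a 30 min step at 30 °C. The enzyme was kept during the [3H]CGS 21680 incubation.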

Adenosine receptor A2a = Adenosine receptor A2a (Rattus norvegicus, UniProt P30543); assay: Affinity at Adenosine A2A receptor in rat striatal membranes by [3H]- CGS 21680 displacement.; type: cell membranes, Striatum, Membrane
How it was run: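 Rat striatal membranes were prepared with adenosine deaminase (3 units/mL), including a 30 min step at 30 °C.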

Chain of Adenosine receptor A2a (Rattus norvegicus) (P30543 whole entry): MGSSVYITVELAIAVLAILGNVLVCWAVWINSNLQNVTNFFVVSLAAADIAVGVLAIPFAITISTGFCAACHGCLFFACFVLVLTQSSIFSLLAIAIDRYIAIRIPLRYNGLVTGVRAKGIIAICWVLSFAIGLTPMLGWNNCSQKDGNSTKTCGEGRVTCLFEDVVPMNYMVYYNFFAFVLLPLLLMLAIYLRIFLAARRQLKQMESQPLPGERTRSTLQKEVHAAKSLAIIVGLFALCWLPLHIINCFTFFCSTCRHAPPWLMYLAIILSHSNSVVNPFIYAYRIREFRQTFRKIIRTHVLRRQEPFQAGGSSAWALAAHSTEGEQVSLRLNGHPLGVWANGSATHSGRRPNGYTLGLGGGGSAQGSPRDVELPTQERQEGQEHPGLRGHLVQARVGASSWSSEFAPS
Chain of Adenosine receptor A2a (P30543 whole entry): as above

Structure (SMILES)	Displacement [1]	other results
O=c1cc(-c2ccccc2)oc2cccc(O)c12	47%	–
O=c1cc(-c2ccc(O)cc2)oc2cc(O)cc(O)c12	63%	–
Cc1ccc(-c2cc(=O)c3c(C)c(C)c(C)cc3o2)cc1	–	Ki (Adenosine receptor A1): 1.29 µM; Ki (Adenosine receptor A3): 4.48 µM
COc1cc(OC)c2c(=O)c(OC)c(-c3cc(OC)c(OC)c(OC)c3)oc2c1	–	Displacement [2]: < 10%
O=c1c(-c2ccc(O)cc2)coc2cc(O)cc(O)c12	20%	–
O=c1cc(-c2ccccc2)oc2c1ccc1ccccc12	71%	–
COc1c(O)cc2oc(-c3ccc(O)cc3)cc(=O)c2c1O	63%	–
CCn1c2c(c3cc4c(cc3c1=O)OCO4)C(=O)CCC2	19%	–
O=C1c2c(O)cc(O)cc2OC(c2ccc(O)c(O)c2)C1O (racemic)	–	Displacement [2]: < 10%
COc1ccc(-c2cc(=O)c3c(O)cc(OC)cc3o2)cc1	69%	Displacement [3]: < 10%; Displacement [2]: < 10%
COc1ccc(-c2cc(=O)c3ccc(O)cc3o2)cc1OC	32%	–
O=C1c2cc(O)c(O)cc2C2c3ccc(O)c(O)c3OCC12O (stereo not given)	< 10%	Displacement [3]: 28%
COc1cc2c3c(c1)c1cc4c(cc1c(=O)n3CC2)OCO4	< 10%	Displacement [3]: < 10%
COc1cc(O)c2c(c1)OC(c1ccc(O)cc1)CC2=O (stereo not given)	–	Ki (Adenosine receptor A2a): 35.6 µM; Ki (Adenosine receptor A1): 8.18 µM; Ki (Adenosine receptor A3): 3.4 µM
COc1cc2c(c(O)c1OC)c(=O)c1ccccc1n2C	63%	–
COc1ccc2c(=O)c(O)c(-c3ccc(O)c(O)c3)oc2c1	–	Ki (Adenosine receptor A3): 1.38 µM
O=c1cc(-c2ccccc2)oc2cc(O)ccc12	41%	–
O=C1c2ccccc2-c2cc3c(cc21)OCO3	52%	–
COc1cc2c3c(oc(=O)c2cc1OC)CCCC3=O	< 10%	–
COC1C=CC23c4cc5c(cc4C[N+](C)(CC2OC(C)=O)C3C1)OCO5 (stereo not given)	< 10%	Displacement [3]: < 10%
O=c1cc(-c2ccccc2)oc2ccc3ccccc3c12	12%	Displacement [3]: < 10%
